Results as given in ChEMBL document CHEMBL1142297, “2,6-Diaryl-4-phenacylaminopyrimidines as potent and selective adenosine A(2A) antagonists with reduced hERG liability” (Bioorg Med Chem Lett, 2008).
Converted amounts (≈) assume the structure as drawn.

Columns and labels:
[1] = target: T1, Adenosine receptor A2a (Homo sapiens, UniProt P29274); assay: Displacement of [3H]ZM241385 from human adenosine A2A receptor expressed in HEK293 cells; type: cell-based
[2] = species: Homo sapiens; assay: Selectivity for human adenosine A2A receptor over human adenosine A1 receptor
In short: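 Ki ratio from radioligand displacement in HEK293 cells expressing human receptors. A2A uses [3H]-ZM241385 and A1 uses [3H]-DPCPX. A standard antagonist is included on each plate. Geometric means of 3–6 independent experiments, SD ≤20%.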

[3] = target: Cytochrome P450 3A4 (Homo sapiens, UniProt P08684); assay: Inhibition of CYP3A4; type: ADME
Chain of Cytochrome P450 3A4 (P08684 whole entry, canonical isoform): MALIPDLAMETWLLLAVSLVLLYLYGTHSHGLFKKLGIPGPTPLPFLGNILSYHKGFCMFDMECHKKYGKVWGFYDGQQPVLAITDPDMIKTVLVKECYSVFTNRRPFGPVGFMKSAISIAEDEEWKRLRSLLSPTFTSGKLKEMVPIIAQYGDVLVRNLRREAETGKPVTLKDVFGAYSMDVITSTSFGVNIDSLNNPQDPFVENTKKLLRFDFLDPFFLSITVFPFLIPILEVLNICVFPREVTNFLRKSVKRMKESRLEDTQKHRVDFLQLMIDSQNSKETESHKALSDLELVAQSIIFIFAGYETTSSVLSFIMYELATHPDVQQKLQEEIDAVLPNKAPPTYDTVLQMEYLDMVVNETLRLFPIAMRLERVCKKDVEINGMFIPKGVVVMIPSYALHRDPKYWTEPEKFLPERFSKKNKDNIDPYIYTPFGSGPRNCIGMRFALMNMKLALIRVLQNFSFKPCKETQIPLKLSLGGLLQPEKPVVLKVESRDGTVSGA
In short: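 Recombinant CYP3A4 in microsomes from transfected cells expressing only that isoform, with the fluorescent substrate BFC; ketoconazole as positive control. IC50 determined; compounds with IC50 < 30 µM run in two or three experiments.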

[4] = target: Cytochrome P450 2D6 (Homo sapiens, UniProt P10635); assay: Inhibition of CYP2D6; type: ADME
Chain of Cytochrome P450 2D6 (P10635 whole entry): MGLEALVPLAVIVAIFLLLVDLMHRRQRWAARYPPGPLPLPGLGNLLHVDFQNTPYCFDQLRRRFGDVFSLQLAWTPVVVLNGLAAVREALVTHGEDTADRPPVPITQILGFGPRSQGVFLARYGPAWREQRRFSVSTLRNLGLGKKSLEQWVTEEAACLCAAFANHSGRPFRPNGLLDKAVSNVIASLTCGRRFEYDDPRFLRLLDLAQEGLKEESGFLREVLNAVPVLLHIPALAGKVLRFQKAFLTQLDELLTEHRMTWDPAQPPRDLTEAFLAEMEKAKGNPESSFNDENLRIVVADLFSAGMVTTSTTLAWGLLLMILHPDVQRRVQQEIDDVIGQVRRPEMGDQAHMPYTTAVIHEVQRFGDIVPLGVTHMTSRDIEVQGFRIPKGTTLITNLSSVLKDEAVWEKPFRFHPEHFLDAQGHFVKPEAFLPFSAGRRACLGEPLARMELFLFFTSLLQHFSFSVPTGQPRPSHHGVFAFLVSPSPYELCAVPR
In short: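 Recombinant CYP2D6 in microsomes from transfected cells, with the fluorescent substrate AMMC; quinidine as positive control. IC50 determined; compounds with IC50 < 30 μM assayed in two or three experiments.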

[5] = target: Voltage-gated inwardly rectifying potassium channel KCNH2 (Homo sapiens, UniProt Q12809); assay: Inhibition of human ERG expressed in HEK cells assessed as effect on electric current by patch clamp assay; type: cell-based, HEK293
Chain of Voltage-gated inwardly rectifying potassium channel KCNH2 (Q12809 whole entry): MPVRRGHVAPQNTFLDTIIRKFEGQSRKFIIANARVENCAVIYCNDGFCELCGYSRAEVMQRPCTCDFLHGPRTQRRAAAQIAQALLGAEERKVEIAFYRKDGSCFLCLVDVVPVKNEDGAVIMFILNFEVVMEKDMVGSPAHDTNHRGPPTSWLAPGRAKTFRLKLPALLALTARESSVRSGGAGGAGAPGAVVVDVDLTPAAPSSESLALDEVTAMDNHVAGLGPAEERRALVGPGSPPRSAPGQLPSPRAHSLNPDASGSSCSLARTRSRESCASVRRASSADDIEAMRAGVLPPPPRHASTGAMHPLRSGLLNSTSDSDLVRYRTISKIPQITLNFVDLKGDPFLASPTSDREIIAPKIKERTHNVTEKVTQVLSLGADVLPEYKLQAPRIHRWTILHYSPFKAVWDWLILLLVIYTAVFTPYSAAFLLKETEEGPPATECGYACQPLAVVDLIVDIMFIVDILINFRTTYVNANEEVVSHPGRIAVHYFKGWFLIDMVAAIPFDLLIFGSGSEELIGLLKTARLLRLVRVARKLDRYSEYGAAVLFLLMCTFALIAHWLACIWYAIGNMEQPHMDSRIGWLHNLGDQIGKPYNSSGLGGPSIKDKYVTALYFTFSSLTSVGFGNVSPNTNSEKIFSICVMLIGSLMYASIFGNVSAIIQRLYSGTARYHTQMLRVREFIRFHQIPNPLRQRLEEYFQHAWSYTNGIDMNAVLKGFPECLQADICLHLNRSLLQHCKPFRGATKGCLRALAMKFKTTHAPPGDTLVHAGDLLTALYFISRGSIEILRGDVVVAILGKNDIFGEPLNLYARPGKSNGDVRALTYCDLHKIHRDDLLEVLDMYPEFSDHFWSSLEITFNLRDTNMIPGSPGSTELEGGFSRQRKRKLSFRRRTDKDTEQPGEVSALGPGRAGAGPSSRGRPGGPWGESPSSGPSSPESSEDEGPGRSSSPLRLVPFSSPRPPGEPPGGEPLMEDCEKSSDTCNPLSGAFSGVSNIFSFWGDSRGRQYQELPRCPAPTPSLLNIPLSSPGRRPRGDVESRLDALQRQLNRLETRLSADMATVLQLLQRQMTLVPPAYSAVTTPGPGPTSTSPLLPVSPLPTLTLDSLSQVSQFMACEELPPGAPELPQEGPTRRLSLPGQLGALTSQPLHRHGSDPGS
In short: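 hERG potassium current was recorded by patch clamp in a HEK cell line stably carrying hERG. Each compound was applied at six concentrations (0.1 nM, 1 nM, 10 nM, 100 nM, 1 μM, 10 μM), and its effect on current was read at the end of a 5-min application. Cisapride (30 nM) served as positive control.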

[6] = Solubility in buffer solution at pH 2; type: physicochemical
In short: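 About 1 mg of solid is weighed into pH 2.00 buffer solution, sonicated 10 min, shaken overnight and centrifuged. The supernatant is quantified by HPLC against a standard curve of known dilutions of authentic sample.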

[7] = Metabolic stability in human liver microsomes; type: ADME, Microsome
[8] = target: T1, Adenosine receptor A2a; assay: Antagonist activity at human adenosine A2A receptor expressed in HEK293 cells by cAMP assay; type: functional, cell-based

T1 sequence (P29274 whole entry): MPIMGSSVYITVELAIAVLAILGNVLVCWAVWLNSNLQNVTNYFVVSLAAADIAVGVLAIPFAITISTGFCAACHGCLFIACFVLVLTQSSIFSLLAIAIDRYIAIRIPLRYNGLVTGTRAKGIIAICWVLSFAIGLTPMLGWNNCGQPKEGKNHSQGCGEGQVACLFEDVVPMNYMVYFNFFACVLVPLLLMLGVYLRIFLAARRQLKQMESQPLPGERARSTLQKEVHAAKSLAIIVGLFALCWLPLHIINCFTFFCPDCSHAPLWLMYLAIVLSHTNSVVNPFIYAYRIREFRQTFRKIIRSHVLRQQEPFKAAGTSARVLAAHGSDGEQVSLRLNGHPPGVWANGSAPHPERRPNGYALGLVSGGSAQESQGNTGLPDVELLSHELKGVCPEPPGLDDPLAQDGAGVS

Row | Ki [1] [nM] | Selectivity ratio [2] | IC50 [3] [nM] | Compound | other results
1 | 2 | 162 |  | Cc1cc(C)n(-c2cc(NC(=O)Cc3ccc(N(C)C)cc3)nc(-c3ccc(C)o3)n2)n1 | 
2 | 2 | 487 | > 5000 | COc1cc(CC(=O)Nc2cc(-n3nc(C)cc3C)nc(-c3ccc(C)o3)n2)cc(OC)c1 | IC50 [4]: > 5000 nM; IC50 [5]: > 3000 nM; solubility [6]: < 100 µg/mL; CLint scaled [7]: 78 mL/min/kg
3 | 1 | 477 | 1300 | COc1cc(CC(=O)Nc2cc(-n3nc(C)cc3C)nc(-c3ccccn3)n2)cc(OC)c1 | 
4 | 1 | 66 | 1800 | COc1ccc(CC(=O)Nc2cc(-n3nc(C)cc3C)nc(-c3ccccn3)n2)cc1 | 
5 | 1 | 257 | 7000 | CCOc1ccc(CC(=O)Nc2cc(-n3nc(C)cc3C)nc(-c3ccccn3)n2)cc1OC | CLint scaled [7]: 47 mL/min/kg
6 | 2 | 180 |  | COc1ccc(CC(=O)Nc2cc(-n3nc(C)cc3C)nc(-c3ccc(C)o3)n2)cc1OC | 
7 | 3 | 411 |  | COc1ccc(CC(=O)Nc2cc(-n3nc(C)cc3C)nc(-c3ccc(C)o3)n2)cc1C | 
8 | 4 | 61 |  | COc1ccc(CC(=O)Nc2cc(-n3nc(C)cc3C)nc(-c3ccc(C)o3)n2)cc1 | 
9 | 3 | 186 | > 10000 | Cc1cc(C)cc(CC(=O)Nc2cc(-n3nc(C)cc3C)nc(-c3ccccn3)n2)c1 | CLint scaled [7]: 113 mL/min/kg
10 | 3 | 129 |  | COc1ccc(CC(=O)Nc2cc(-n3nc(C)cc3C)nc(-c3ccc(C)o3)n2)cc1F | 
11 | 5 | 152 |  | Cc1cc(C)n(-c2cc(NC(=O)Cc3ccc(F)c(F)c3)nc(-c3ccc(C)o3)n2)n1 | 
12 | 1 | 148 | > 10000 | Cc1cc(C)n(-c2cc(NC(=O)Cc3ccc(S(C)(=O)=O)cc3)nc(-c3ccccn3)n2)n1 | solubility [6]: 500 µg/mL (≈ 1080 µM); CLint scaled [7]: 7 mL/min/kg; IC50 [8]: 100 nM
13 | 5 | 90 |  | Cc1cc(C)n(-c2cc(NC(=O)Cc3ccc(NS(C)(=O)=O)cc3)nc(-c3ccc(C)o3)n2)n1 | 
14 | 5 | 126 |  | Cc1cc(C)n(-c2cc(NC(=O)Cc3cc(F)cc(F)c3)nc(-c3ccc(C)o3)n2)n1 | 
15 | 10 | 12 |  | COc1ccc(CC(=O)Nc2cc(-n3cccn3)nc(-c3ccc(C)o3)n2)cc1 | 

Row | Compound | Ki [1] [nM] | Selectivity ratio [2] | IC50 [3] [nM] | other results
16 | COc1ccc(CC(=O)Nc2cc(-c3nccs3)nc(-c3ccccn3)n2)cc1 | 1 | 18 |  | 
17 | Cc1cc(C)n(-c2cc(NC(=O)Cc3ccc(CN4CCOCC4)cc3)nc(-c3ccc(C)o3)n2)n1 | 0.8 | 179 |  | 
18 | COc1ccc(CC(=O)Nc2cc(-c3nccs3)nc(-c3ccc(C)o3)n2)cc1 | 6 | 12 |  | 
19 | Cc1cc(C)n(-c2cc(NC(=O)Cc3ccc(CN(C)C)cc3)nc(-c3ccc(C)o3)n2)n1 | 0.2 | 80 |  | 
